Results on 14 molecules are retold here after PubChem BioAssay.

A short description of experiment [1]: Her2 expression decrease, cell viability multiplex – SKBR3 breast tumor cells, AlphaScreen, ATP viability, primary screen (AID 461;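 active means Her2 level under about 52% in both replicate screens, with viability over 70% of control, limit read from the data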;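 on Her2 level: lower value means less Her2 protein in the cells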;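 on viability: percent of carrier control wells set as 100% viability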). Conditions: SKBR3 Her2 protein level, 18-24 h, measured here: SKBR3 viability, ATP luminescence, at 10 µM. In general terms: Alpha assays give light when donor and acceptor beads are brought close together.
The target of experiment [2] is Receptor tyrosine-protein kinase erbB-2 (Homo sapiens) (UniProt P04626). The description is as above. The settings on record: 18-24 h, at 10 µM, stronger effect = lower value.
Experiment [3] is described as follows: reduced viability of SK-BR-3 breast cancer cells – cell-based, 24 h, human, pilot screen (AID 572).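 Further: compound exposure lasted between 18 and 24 h rather than exactly 24 h; 100% = carrier-treated control wells.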 The settings on record: SK-BR-3 viability, CellTiter-Glo luminescence, at 10 µM, stronger effect = lower value. On the technique in general: In ATP-based viability assays light output follows the ATP content of the culture.
A short description of experiment [4]: HUVEC growth inhibition – cell-based, human, primary screen (AID 575;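 active means viability at or below 30% in both replicate assays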;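 further: 100% = median of untreated cell wells with 0.1% DMSO on each plate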). Conditions: HUVEC proliferation, CellTiter-Glo luminescence, 72 h; at 10 µM; stronger effect = lower value. In short, it runs like this: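 Test system: primary human umbilical vein endothelial cells; medium: endothelial basal medium with 2% FBS plus growth supplements; dosing: 10 µM compound only; times: 72 h treatment at 37 °C; signal: CTG luminescence; read-out: % viability relative to median vehicle-well signal on each plate; control set: vehicle and MePR control wells; plate: 384-well, collagen-coated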

The nature of experiment [5]: H69AR cell proliferation blockers – human, duplicate replicates, primary screen (AID 580;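 active means viability at or under a set limit in both replicates, limit being median viability minus 3 SD, cut at about 48% in these data, passing the limit was not always enough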;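 further: 100% = mean luminescence of untreated wells and 0% = no signal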). Conditions: H69AR lung tumor cells viability, ATP luminescence, 72 h; at 10 µM; stronger effect = lower value.
Experiment [6] in a line: MRP1 drug-resistance reversers in H69AR cells – cell-based, doxorubicin co-treatment, pilot screen (AID 601;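 active means viability loss from added drug above about 55%, and viability with drug at most 40%, in both replicates, limit read from the data, passing the limit was not always enough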). The settings on record: CellTiter-Glo, 72 h, at 10 µM; for differential viability (reversal): stronger effect = higher value.
Experiment [7] is described as follows: yeast transport mutant growth inhibition pilot in 384-well plates, post-Golgi transport modulator project (AID 636; in the data active means inhibition above about 31%). Conditions: absorbance 615 nm, about 18 h, stronger effect = higher value.
A short description of experiment [8]: growth suppression of yeast trafficking mutant, preliminary HTS, modulators of trafficking downstream of Golgi apparatus project, 1536-format plate, OD 615 nm (AID 637; in the data active means inhibition above about 30%). Conditions: yeast transport mutant growth, absorbance 615 nm, 18 h; stronger effect = higher value.
Where [9] appears, read: H69AR cells + 2 uM doxorubicin, measured here: viability with 2 uM doxorubicin, stronger effect = lower value.
Setting [10] is: H69AR cells, compound alone cytotoxicity.

Active and inactive are the calls of the source.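 How the source made its calls, unless noted: active means viability at or below 10% of carrier control in both of two separate runs; inconclusive means viability at or below 10% in only one of the two runs; inactive means the rest.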

Receptor tyrosine-protein kinase erbB-2 (Homo sapiens), sequence (P04626 whole entry, looked up): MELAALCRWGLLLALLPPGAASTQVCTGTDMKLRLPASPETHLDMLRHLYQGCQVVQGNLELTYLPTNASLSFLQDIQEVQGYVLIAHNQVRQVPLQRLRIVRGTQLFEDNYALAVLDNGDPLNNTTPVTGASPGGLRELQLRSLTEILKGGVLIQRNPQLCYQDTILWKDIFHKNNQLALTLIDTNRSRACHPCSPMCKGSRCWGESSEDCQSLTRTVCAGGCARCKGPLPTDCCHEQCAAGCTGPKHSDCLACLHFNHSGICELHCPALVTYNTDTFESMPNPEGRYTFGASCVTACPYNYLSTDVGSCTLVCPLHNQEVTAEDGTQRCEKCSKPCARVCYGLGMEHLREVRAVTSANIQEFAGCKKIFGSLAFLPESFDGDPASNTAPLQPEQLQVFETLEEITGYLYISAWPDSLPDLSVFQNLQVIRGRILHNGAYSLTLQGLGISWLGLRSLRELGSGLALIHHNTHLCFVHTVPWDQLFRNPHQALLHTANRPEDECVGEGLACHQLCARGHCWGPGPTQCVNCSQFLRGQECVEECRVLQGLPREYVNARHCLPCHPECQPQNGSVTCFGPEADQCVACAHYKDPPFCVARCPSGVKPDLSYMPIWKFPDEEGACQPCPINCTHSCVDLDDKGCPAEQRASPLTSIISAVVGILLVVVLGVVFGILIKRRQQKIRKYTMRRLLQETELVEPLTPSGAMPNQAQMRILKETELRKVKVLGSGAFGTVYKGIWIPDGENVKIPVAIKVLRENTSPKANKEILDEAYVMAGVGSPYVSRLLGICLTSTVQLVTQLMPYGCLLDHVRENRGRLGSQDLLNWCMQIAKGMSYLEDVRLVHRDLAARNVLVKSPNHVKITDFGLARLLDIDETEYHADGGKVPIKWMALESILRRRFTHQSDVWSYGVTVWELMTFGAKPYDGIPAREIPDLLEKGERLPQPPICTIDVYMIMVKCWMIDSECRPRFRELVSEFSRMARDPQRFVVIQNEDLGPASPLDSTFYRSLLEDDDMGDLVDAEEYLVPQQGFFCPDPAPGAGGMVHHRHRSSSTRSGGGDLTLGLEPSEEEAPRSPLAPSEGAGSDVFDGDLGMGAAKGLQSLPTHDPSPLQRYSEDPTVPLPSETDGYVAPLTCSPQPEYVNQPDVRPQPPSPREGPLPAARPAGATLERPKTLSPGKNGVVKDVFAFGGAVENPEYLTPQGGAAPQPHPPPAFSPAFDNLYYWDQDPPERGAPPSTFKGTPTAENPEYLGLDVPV

As to `Cc1nc2c3cnn(-c4ccccc4)c3ncn2n1`, the viability in experiment [1] was 104%; in experiment [3] it was 104% (inactive); in experiment [4], 79.6% (inactive); in experiment [5], 96.7% (inactive); in experiment [6] (setting [9]), 82.5%; in experiment [6] (setting [10]), 96.7%. Further, in experiment [2], the Her2 level was 86% (inactive). Further, the differential viability (reversal) in experiment [6] (H69AR cells + 2 uM doxorubicin) was 14.2% (inactive). For the same molecule, the inhibition was -3.87% (inactive) in experiment [7] and 1.64% (inactive) in experiment [8].

`C=CCNS(=O)(=O)c1ccc2nsnc2c1`: the viability was 102% in experiment [1]; 102% (inactive) in experiment [3]; 87.8% (inactive) in experiment [4]; 100% (inactive) in experiment [5]; 102% in experiment [6] (setting [9]); 100% in experiment [6] (setting [10]). In experiment [2], the Her2 level is 109% (inactive). The differential viability (reversal) in experiment [6] (H69AR cells + 2 uM doxorubicin) is -1.67% (inactive). Further, the inhibition in experiment [7] is 0.27% (inactive); in experiment [8] it was -2.1% (inactive).

For the molecule `O=C(CCCN1C(=O)c2ccccc2C1=O)Oc1ccc(F)cc1`, the viability in experiment [1] is 98%; in experiment [3], 98% (inactive); in experiment [4], 98.2% (inactive); in experiment [5], 94.8% (inactive); in experiment [6] (setting [9]), 85.2%; in experiment [6] (setting [10]), 94.8%. Also, in experiment [2], the Her2 level is 98% (inactive). The differential viability (reversal) in experiment [6] (H69AR cells + 2 uM doxorubicin) was 9.54% (inactive). In addition, the inhibition is -5.47% (inactive) in experiment [7] and 1.29% (inactive) in experiment [8].

On to `Cc1cccc(-c2nc(CN3CCCC(C(=O)NC4CCCC4)C3)c(C)o2)c1` (stereo not given), for which the viability in experiment [1] is 86%; in experiment [3] it was 86% (inactive); in experiment [4], 72.3% (inactive); in experiment [5], 84.2% (inactive); in experiment [6] (setting [9]), 95.4%; in experiment [6] (setting [10]), 84.2%. In addition, the Her2 level in experiment [2] is 86.5% (inactive). In experiment [6] (H69AR cells + 2 uM doxorubicin), the differential viability (reversal) was -11.2% (inactive). The results for the inhibition in experiment [7] and in experiment [8] were 1.73% (inactive) and 2.9% (inactive), respectively.

Take `CC(=O)N1C(=O)C2(C(C#N)=C(N)Oc3cc(C)oc(=O)c32)c2ccccc21` (stereo not given): the viability is 95.5% in experiment [1]; 95.5% (inactive) in experiment [3]; 95.9% (inactive) in experiment [4]; 88.1% (inactive) in experiment [5]; 80.6% in experiment [6] (setting [9]); 88.1% in experiment [6] (setting [10]). Moreover, in experiment [2], the Her2 level is 112% (inactive). For the same molecule, the differential viability (reversal) in experiment [6] (H69AR cells + 2 uM doxorubicin) was 7.52% (inactive). In addition, the inhibition is 1.84% (inactive) in experiment [7] and -2.91% (inactive) in experiment [8].

For the molecule `CCOC(=O)NC1(NCc2ccccc2)Oc2ccccc2O1`, the viability in experiment [1] was 92.5%; in experiment [3], 92.5% (inactive); in experiment [4] it was 58.5% (inactive); in experiment [5] it was 36.8% (active); in experiment [6] (setting [9]), 61.7%; in experiment [6] (setting [10]), 36.8%. In addition, the Her2 level in experiment [2] is 101% (inactive). In experiment [6] (H69AR cells + 2 uM doxorubicin), the differential viability (reversal) was -25% (inactive). Moreover, the inhibition is 6.23% (inactive) in experiment [7] and -8.69% (inactive) in experiment [8].

Consider `COc1ccc(CCNC(=O)COc2ccc(S(=O)(=O)N3CCOCC3)cc2)cc1`, for which the viability in experiment [1] was 98%; in experiment [3] it was 98% (inactive); in experiment [4], 102% (inactive); in experiment [5] it was 95.1% (inactive); in experiment [6] (setting [9]), 88.9%; in experiment [6] (setting [10]), 95.1%. For the same molecule, in experiment [2], the Her2 level is 87% (inactive). Also, the differential viability (reversal) in experiment [6] (H69AR cells + 2 uM doxorubicin) is 6.25% (inactive). Further, the inhibition in experiment [7] was -6.76% (inactive); in experiment [8], 0% (inactive).

For the molecule `CCOC(=O)C1=C(C)NC(C)=C(C(=O)OCC)C1C(=O)OC1CCOC1=O` (stereo not given), the viability in experiment [1] is 104%; in experiment [3], 104% (inactive); in experiment [4], 87.5% (inactive); in experiment [5], 93.8% (inactive); in experiment [6] (setting [9]), 91.4%; in experiment [6] (setting [10]), 93.8%. Further, the Her2 level in experiment [2] is 85% (inactive). In experiment [6] (H69AR cells + 2 uM doxorubicin), the differential viability (reversal) was 2.32% (inactive). In addition, the inhibition in experiment [7] was -5.27% (inactive); in experiment [8], 0.95% (inactive).

With `CC(C)(C)C(=O)CNS(=O)(=O)c1ccc(S(=O)(=O)NC2CCCC2)cc1`, the viability was 104% in experiment [1]; 104% (inactive) in experiment [3]; 115% (inactive) in experiment [4]; 98.8% (inactive) in experiment [5]; 87.6% in experiment [6] (setting [9]); 98.8% in experiment [6] (setting [10]). In addition, the Her2 level in experiment [2] is 92% (inactive). Further, the differential viability (reversal) in experiment [6] (H69AR cells + 2 uM doxorubicin) was 11.2% (inactive). Moreover, the values for the inhibition in experiment [7] and in experiment [8] were -3.56% (inactive) and 1.9% (inactive), respectively.

On to `COc1cccc(-c2cc(C(F)(F)F)n3ncc(C(=O)O)c3n2)c1`, for which the viability is 93% in experiment [1]; 93% (inactive) in experiment [3]; 117% (inactive) in experiment [4]; 108% (inactive) in experiment [5]; 98.8% in experiment [6] (setting [9]); 108% in experiment [6] (setting [10]). Besides, the Her2 level in experiment [2] was 87.5% (inactive). Further, the differential viability (reversal) in experiment [6] (H69AR cells + 2 uM doxorubicin) is 9.06% (inactive). In addition, the inhibition in experiment [7] was -3.2% (inactive); in experiment [8], -2.95% (inactive).

Take `NC(=O)CSc1nnc(-c2ccc(O)cc2)n1Cc1ccco1`: the viability in experiment [1] was 108%; in experiment [3], 108% (inactive); in experiment [4], 105% (inactive); in experiment [5] it was 98.6% (inactive); in experiment [6] (setting [9]) it was 89.3%; in experiment [6] (setting [10]), 98.6%. In experiment [2], the Her2 level is 102% (inactive). In addition, the differential viability (reversal) in experiment [6] (H69AR cells + 2 uM doxorubicin) was 9.33% (inactive). The inhibition was -6% (inactive) in experiment [7] and 4.68% (inactive) in experiment [8].

As to `CCCCSc1cc(C)nc2ncnn12`, the viability was 98.5% in experiment [1]; 98.5% (inactive) in experiment [3]; 75.2% (inactive) in experiment [4]; 99.7% (inactive) in experiment [5]; 102% in experiment [6] (setting [9]); 99.7% in experiment [6] (setting [10]). Besides, the Her2 level in experiment [2] is 131% (inactive). Also, the differential viability (reversal) in experiment [6] (H69AR cells + 2 uM doxorubicin) is -1.97% (inactive). The inhibition in experiment [7] was 5.71% (inactive); in experiment [8] it was -0.67% (inactive).

As for `CCC(C)(C(=O)NC1CCCCC1)N(Cc1ccco1)C(=O)c1ccc2c(c1)OCO2` (stereo not given), the viability in experiment [1] was 92.5%; in experiment [3], 92.5% (inactive); in experiment [4] it was 82.3% (inactive); in experiment [5], 83.4% (inactive); in experiment [6] (setting [9]), 80.3%; in experiment [6] (setting [10]), 83.4%. The Her2 level in experiment [2] is 89% (inactive). Also, the differential viability (reversal) in experiment [6] (H69AR cells + 2 uM doxorubicin) is 3.06% (inactive). For the same molecule, the figures for the inhibition in experiment [7] and in experiment [8] were -1.82% (inactive) and -7.05% (inactive), respectively.

`CCN(C(=O)Cc1c(C(=O)O)[nH]c2ccccc12)c1cc(OC)ccc1OC`: the viability in experiment [1] is 112%; in experiment [3], 112% (inactive); in experiment [4] it was 94.1% (inactive); in experiment [5] it was 92.7% (inactive); in experiment [6] (setting [9]), 95.3%; in experiment [6] (setting [10]), 92.7%. Further, in experiment [2], the Her2 level was 84% (inactive). Besides, in experiment [6] (H69AR cells + 2 uM doxorubicin), the differential viability (reversal) was -2.61% (inactive). The results for the inhibition in experiment [7] and in experiment [8] were -6.62% (inactive) and 4.5% (inactive), respectively.

As a reminder, the viability is a read-out of living cells in per cent, often relative to untreated cells. Broadly, the inhibition is the relative decrease from the control value, in per cent.
